Source: PubChem (Sanford-Burnham Center for Chemical Genomics)
Hits are enriched below; roughly 2.5% of the tested compounds scored in any of these assays.
SENP8 block-1 – human SENP8 protease inhibitors, primary screen, biochemical, fluorescence, Nedd8 protein substrate, uHTS; Sentrin-specific protease 8 (Homo sapiens), Q96LD8; recombinant SENP8; inhibition, % at 20 µM; actives 0.64% (n = 360,000); AID 602440, 2012; in the data active = inhibition mostly above about 40%, no sharp cut-off; inactive = mostly below about 27%
SENP6 inh – SENP6 protease inhibitors, primary screen, biochemical, luminescence, uHTS; Recombinant SENP6 catalytic domain, aminoluciferin luminescence; inhibition, % at 10 µM; actives 1.8% (n = 330,000);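 active = inhibition above about 50% at the single tested dose, limit read from the data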;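 note: plate controls were DMSO wells with enzyme for no effect and DMSO wells lacking enzyme for full effect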
SENP7 inh – SENP7 protease inhibitors, primary screen, biochemical, luminescence, uHTS; recombinant SENP7, Z-RLRGG-aminoluciferin luminescence, 40 min; inhibition, % at 5 µM; AID 434973, 2010; actives 1.5% (n = 330,000);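 active = inhibition above about 50% at the single test dose, limit read from the data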;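 note: plate controls were DMSO with enzyme for no effect and no enzyme buffer wells for full effect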
Target sequence (Q9BQF6 706-1050 limits assumed): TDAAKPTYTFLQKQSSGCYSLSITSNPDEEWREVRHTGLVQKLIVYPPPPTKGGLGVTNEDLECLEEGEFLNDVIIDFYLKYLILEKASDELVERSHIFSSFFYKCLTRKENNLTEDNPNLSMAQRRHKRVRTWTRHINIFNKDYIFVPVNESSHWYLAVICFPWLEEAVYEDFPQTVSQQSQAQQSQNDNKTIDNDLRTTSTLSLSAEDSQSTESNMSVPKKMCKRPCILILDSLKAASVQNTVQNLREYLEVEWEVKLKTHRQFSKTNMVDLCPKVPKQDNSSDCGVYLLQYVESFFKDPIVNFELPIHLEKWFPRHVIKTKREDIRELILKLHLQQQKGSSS
SENP8 block-2 – SENP8 protease inhibitors, primary screen, biochemical, luminescence; purified SENP8, Z-RLRGG-aminoluciferin cleavage; Sentrin-specific protease 8 (Homo sapiens), Q96LD8; actives 1.2% (n = 330,000); inhibition, % at 10 µM; in the data active = inhibition above about 50%
SENP1 FRET inh – human SENP1 catalytic domain inhibitors, primary screen, biochemical, FRET, uHTS | actives 0.21% (n = 360,000) | AID 624204, 2012 | recombinant SENP1 catalytic domain, CyPet-SUMO1-YPet FRET cleavage | inhibition, % at 10 µM | Sentrin-specific protease 1 (Homo sapiens), Q9P0U3;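 active = inhibition at least 30% at 10 µM, raw YFP signal under a set limit, fluorescence ratio 0.5 to 1.5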;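 note: 0% = enzyme with DMSO and 100% = no enzyme wells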
Target sequence (Q9P0U3 419-644 limits assumed): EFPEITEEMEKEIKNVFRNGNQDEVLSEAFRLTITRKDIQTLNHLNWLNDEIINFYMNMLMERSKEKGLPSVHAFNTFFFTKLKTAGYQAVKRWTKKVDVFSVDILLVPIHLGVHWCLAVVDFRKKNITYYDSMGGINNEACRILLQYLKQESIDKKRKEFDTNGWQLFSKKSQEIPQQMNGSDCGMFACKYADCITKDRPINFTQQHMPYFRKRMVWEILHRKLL
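Assay system – human recombinant His6-tagged SENP1 catalytic domain enzyme · Input – SENP1 enzyme, 20 pM final · Buffer or medium – Tris pH 8 buffer plus EDTA, NaCl, BME, BSA, NP40, catalase · Schedule – 50 min reaction at room temperature · Technique – FRET read of cyan and yellow fluorescence · Control set – no-enzyme wells low, DMSO-plus-enzyme wells high control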
SENP8 confirm – SENP8 protease inhibitors, retest, confirmation, biochemical, luminescence, single concentration; shares compounds with SENP7 inh; actives 40% (n = 6,200); inhibition, % at 12.5 µM; Recombinant SENP8, Z-RLRGG-aminoluciferin luminescence, 60 min;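 active = mean inhibition across replicates above about 50%, limit read from the data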
SENP6 conf – SENP6 protease inhibitors, confirmation, biochemical, luminescence, single concentration; shares compounds with SENP7 inh; recombinant SENP6, Z-RLRGG-aminoluciferin luminescence; inhibition, % at 12.5 µM; actives 58% (n = 6,200)
SENP7 conf – SENP7 protease inhibitors, retest, confirmation, biochemical, luminescence, single concentration; shares compounds with SENP7 inh; recombinant SENP7, Z-RLRGG-aminoluciferin luminescence, 40 min; inhibition, % at 12.5 µM; actives 69% (n = 6,200); AID 488917, 2010
Casp3 select – caspase-3 protease inhibitors, confirmation, selectivity assay for SENP inhibitor project, biochemical, single concentration; shares compounds with SENP7 inh; purified caspase-3, Z-DEVD-aminoluciferin luminescence, 60 min; inhibition, % at 12.5 µM; actives 60% (n = 6,200); AID 488918, 2010;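 active = mean inhibition above about 50%, limit read from the data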;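 note: plate controls were enzyme with DMSO for no effect and wells without caspase-3 for full effect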
SENP luc ctr – luminescence interference (SENP counter-screen) | inhibition, % at 12.5 µM | Pre-incubated SENP8/Z-RLRGG-aminoluciferin, luciferase luminescence interference | shares compounds with SENP7 inh | actives 39% (n = 6,200) | AID 488919;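 active = mean inhibition above about 50% when retested at one dose, limit read from the data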;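 note: plate controls were DMSO wells with completed reaction for no effect and substrate without enzyme for full effect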
Active calls of the source: *; / = no result shown.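 Rule for the calls, unless noted: active = mean inhibition above about 50% in the one-dose retest (limit read from the data); inactive = the rest.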

SMILES	SENP8 block-1	SENP6 inh	SENP7 inh	SENP8 block-2	SENP1 FRET inh	SENP8 confirm	SENP6 conf	SENP7 conf	Casp3 select	SENP luc ctr
O=C(Nc1cnc2sccn2c1=O)c1ccc(Cl)cc1Cl	-23	29	56*	-9	-1	14	13	35	53*	16
CC(=Nc1ccccc1O)c1sc2ccccc2c1O	-34	33	14	-3	-35	/	/	/	/	/
CN(C)CCCN(C(=O)c1ccc(Br)s1)c1nc2cc3c(cc2s1)OCCO3	-15	1	2	-8	-69	/	/	/	/	/
Cc1cc(C(=O)Nc2ccc3c(c2)OCO3)cs1	3	64*	73*	50	0	70*	72*	93*	86*	75*
Cc1c(C=O)c(Cl)n(C)c(=O)c1C#N	-46	2	74*	41	-101	17	22	9	2	2
COc1ccc(C(=O)Nc2nc3ccc(OC)cc3s2)cc1	-280	17	-2	-15	0	/	/	/	/	/
CN(c1ccc(Cl)cc1)c1cc2c(c3c1ccn3C)C1CCC2O1 (centres undefined)	-1	/	/	/	6	/	/	/	/	/
O=C(N/N=C/c1ccccc1Cl)c1n[nH]c2c1CCCC2	11	69*	98*	86*	0	-10	-2	-2	26	-14
CCOc1cc(/C=C2\SC(=S)N(Nc3ccccc3)C2=O)ccc1O	35	85*	44	45	24	60*	69*	81*	24	55*
CCOC(=O)[C@@H](NC(=O)CC[C@H]1O[C@@H](n2ccc(=O)[nH]c2=O)[C@H](O)[C@@H]1O)C(C)C	17	/	/	/	0	/	/	/	/	/
COc1ccc2nc(NC(=O)c3ccoc3C)sc2c1	-58	101*	100*	97*	0	97*	100*	103*	98*	97*
CC1CN(CCc2ccccc2)c2nc3c(c(=O)n(CC(N)=O)c(=O)n3C)n2C1 (centres undefined)	-52	9	6	-2	-2	/	/	/	/	/
CCOC(=O)c1ccc2ncc(-c3ccccc3)nc2c1	5	/	/	/	1	/	/	/	/	/
Cc1nc2ccccc2c(=O)n1/N=C/c1c(O)ccc2ccccc12	0	5	2	-2	-22	/	/	/	/	/
CN1C(=O)CC(Nc2cccc3cccc(N)c23)C1=O (centres undefined)	13	-10	61*	44	-7	9	24	7	-2	-3
O=C(O)c1cccc(NC(=S)NC(=O)c2cccc(OCc3ccccc3)c2)c1	18	56*	-4	34	2	71*	61*	76*	8	63*
CCc1nc2c(OCc3ccccc3C)cccn2c1N(C)C(=O)c1ccc(C)cc1	23	/	/	/	0	/	/	/	/	/
CCCOc1ccc(-c2nnc(-c3cccs3)o2)cc1	-404	80*	-3	41	2	22	20	17	17	5
CCc1ccc(OC(=O)Nc2ccccc2)cc1	4	86*	38	78*	1	91*	91*	98*	82*	78*
CN=C1N(C)C[C@@H]2[C@@H]3C(=O)N(C)C(=O)[C@@H]3[C@](C)(C(=O)OC)N12	10	/	9	/	2	/	/	/	/	/
Cc1cccc(NC(=O)CCc2nnc3ccc(N4CCC(C)CC4)nn23)n1	-10	3	1	1	1	/	/	/	/	/
COc1cc(NC(=O)Nc2nc(C(N)CCc3ccccc3)cs2)cc(OC)c1OC (centres undefined)	8	/	/	/	1	/	/	/	/	/
O=C(c1ccc2c3n(nc2c1)-c1ccccc1CO3)N1CCCCC1	-8	97*	95*	91*	0	97*	98*	101*	97*	96*
CCOC(=O)c1cc2c(OC)ccc(OC)c2n1CC(=O)c1ccccc1	4	14	5	-1	-1	/	/	/	/	/
CC(C(=O)Nc1ccc(F)c(F)c1)N1CCN(C)CC1 (centres undefined)	18	13	-4	4	0	/	/	/	/	/
SMILES	SENP8 block-1	SENP6 inh	SENP7 inh	SENP8 block-2	SENP1 FRET inh	SENP8 confirm	SENP6 conf	SENP7 conf	Casp3 select	SENP luc ctr
O=C(N/N=C/c1cccs1)c1cnccn1	24	5	7	-4	1	/	/	/	/	/
Cc1cc(C)cc(C(=O)Nc2nc3ccccc3[nH]2)c1	-2	2	-11	-24	-1	/	/	/	/	/
COc1ccc(C(=O)NC2CCN(C(=S)NCc3ccco3)CC2)cc1	13	-11	60*	-3	-1	-1	4	11	6	1
Brc1ccccc1/C=N/Nc1ccc2ccccc2n1	-129	75*	70*	49	-1	41	78*	91*	53*	46
Fc1cccc2sc(Nc3nc4cc5c(cc4s3)OCO5)nc12	-449	7	53*	-8	-39	-6	-10	2	5	-5
C/C(=N\NC(=O)c1n[nH]c2c1CCC2)c1cccs1	27	87*	87*	82*	4	13	5	-8	10	1
Cc1[nH]n(-c2cccc3ccccc23)c(=O)c1/C=N/c1sc2c(c1C#N)CCC2	14	7	-1	4	-3	/	/	/	/	/
CC1Sc2ccc(C(=O)OCc3ccccc3Cl)cc2NC1=O (centres undefined)	-9	55*	70*	6	-1	-24	-11	-1	2	-5
O=C(O)c1ccc(-c2nc(-c3ccc(Cl)cc3Cl)cs2)cc1	-34	60*	1	-7	2	32	36	49	12	21
COc1ccc(-c2csc3ncnc(N4CCN(c5ccc(OC)cc5)CC4)c23)cc1	-4	-9	7	-9	-3	/	/	/	/	/
Cc1ccc(NC(=S)c2nc3ccccc3s2)cc1	-83	61*	80*	43	-1	11	42	29	28	9
Nc1ccc2nc(-c3ccccc3)sc2c1	-289	98*	98*	96*	-55	98*	100*	103*	98*	97*
COc1cccc2oc3cc(C#CC4(O)CCCCC4)ccc3c(=O)c12	-355	81*	84*	84*	-4	89*	89*	97*	72*	55*
